Experimental data reported in ChEMBL document CHEMBL1128230, “5'-[4-(Pivaloyloxy)-1,3,2-dioxaphosphorinan-2-yl]-2'-deoxy-5-fluorouridine: a membrane-permeating prodrug of 5-fluoro-2'-deoxyuridylic acid (FdUMP)” (J Med Chem, 1995).

Assays:
Mus musculus [1] = experiment: Percentage increase in life span of treated mice implanted intraperitoneally with P-388 leukemia sensitive cells compared with controls at a dose of 100 mg/kg.; assay type: functional; conditions: P388, ip, route intraperitoneal
Procedure, shortened: (§1)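 Male BDF1 mice (six per group, average 22 g) inoculated ip with 1 × 10^6 P-388 cells, wild-type or FU-resistant subline, on day 0. Drugs given ip daily for 5 consecutive days starting 24 h after implantation, in 0.9% saline or Emulphor 620 vehicle; followed until death. Median survival of treated (T) vs saline controls (C); % ILS = (T/C − 1) × 100; body weight change recorded.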

Mus musculus [2] = experiment: Percentage increase in life span of treated mice implanted intraperitoneally with P-388 leukemia sensitive cells compared with controls at a dose of 150 mg/kg.; assay type: functional; conditions: P388, ip, route intraperitoneal; procedure, shortened: as §1
Mus musculus [3] = experiment: Percentage increase in life span of treated mice implanted intraperitoneally with P-388 leukemia sensitive cells compared with controls at a dose of 67 mg/kg.; assay type: functional; conditions: P388, ip, route intraperitoneal; procedure, shortened: as §1
Mus musculus [4] = experiment: Median survival time of […] implanted intraperitoneally with P-388 leukemia sensitive cells at a dose of 100 mg/kg.; assay type: functional; conditions: route intraperitoneal
Mus musculus [5] = experiment: Median survival time of 15 mice implanted intraperitoneally with P-388 leukemia sensitive cells at a dose of 150 mg/kg.; assay type: functional; conditions: route intraperitoneal
Mus musculus [6] = experiment: Median survival time of 15 mice implanted intraperitoneally with P-388 leukemia sensitive cells at a dose of 67 mg/kg.; assay type: functional; conditions: route intraperitoneal
Mus musculus [7] = experiment: Percentage increase in life span of treated mice implanted intraperitoneally with P-388 leukemia resistant cells compared with controls at a dose of 100 mg/kg.; assay type: functional; conditions: P388, ip, route intraperitoneal; procedure, shortened: as §1
Mus musculus [8] = experiment: Percentage increase in life span of treated mice implanted intraperitoneally with P-388 leukemia resistant cells compared with controls at a dose of 150 mg/kg.; assay type: functional; conditions: P388, ip, route intraperitoneal; procedure, shortened: as §1
Mus musculus [9] = experiment: Median survival time of […] implanted intraperitoneally with P-388 leukemia resistant cells at a dose of 100 mg/kg.; assay type: functional; conditions: route intraperitoneal
Mus musculus [10] = experiment: Median survival time of […] implanted intraperitoneally with P-388 leukemia resistant cells at a dose of 150 mg/kg.; assay type: functional; conditions: route intraperitoneal
Mus musculus [11] = experiment: Median survival time of […] implanted intraperitoneally with P-388 leukemia resistant cells at a dose of 67 mg/kg.; assay type: functional; conditions: route intraperitoneal
Mus musculus [12] = experiment: Average percentage weight change on day 5 in mice implanted intraperitoneally with P-388 leukemia sensitive cells at a dose of 150 mg/kg.; assay type: functional; conditions: route intraperitoneal
Procedure, shortened: (§2)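 Male BDF1 mice, six per group, average weight 22 g; 1 × 10^6 P-388 cells (FU-sensitive P-388/0 or FU-resistant P-388/FU) inoculated ip on day 0. Dosing ip daily for 5 consecutive days starting 24 h after implantation. Saline vehicle for FU and FUdR; Emulphor 620 formulation for the prodrug. Followed until death. % ILS = (T/C − 1) × 100 from median survival versus saline-treated controls.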

Mus musculus [13] = experiment: Average percentage weight change on day 5 in mice implanted intraperitoneally with P-388 leukemia sensitive cells at a dose of 67 mg/kg.; assay type: functional; conditions: route intraperitoneal; procedure, shortened: as §2
Mus musculus [14] = experiment: Average percentage weight change on day 5 in mice implanted intraperitoneally with P-388 leukemia resistant cells at a dose of 100 mg/kg.; assay type: functional; conditions: route intraperitoneal; procedure, shortened: as §2
Mus musculus [15] = experiment: Average percentage weight change on day 5 in mice implanted intraperitoneally with P-388 leukemia resistant cells at a dose of 150 mg/kg.; assay type: functional; conditions: route intraperitoneal; procedure, shortened: as §2
Mus musculus [16] = experiment: Average percentage weight change on day 5 in mice implanted intraperitoneally with P-388 leukemia resistant cells at a dose of 67 mg/kg.; assay type: functional; conditions: route intraperitoneal; procedure, shortened: as §2
Mus musculus [17] = experiment: Average percentage weight change on day 5 in mice implanted intraperitoneally with P-388 leukemia sensitive cells at a dose of 100 mg/kg at a dose of 100 mg/kg.; assay type: functional; procedure, shortened: as §2
Mus musculus [18] = experiment: Percentage increase in life span of treated mice implanted intraperitoneally with P-388 leukemia resistant cells compared with controls at a dose of 67 mg/kg.; assay type: functional; conditions: P388, ip, route intraperitoneal; procedure, shortened: as §1
CHO = experiment: Growth inhibitory activity against CHO cells in culture.; assay type: functional, cell-based; conditions: Cricetulus griseus
Procedure, shortened: (§3)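 CHO cells and FU-resistant CHO subline plated at about 200 cells per 35-mm dish and cloned with drug at 0, 0.5, 1.5, 5, 10, 50 and 100 µM for 7 days at 37 °C in humidified CO2. Clones fixed in 10% formaldehyde and stained with 0.1% crystal violet. Minimum inhibitory concentration is the lowest concentration giving colonies of fewer than 50 cells.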

CHO-FU = experiment: Growth inhibitory activity against CHO/FU cells in culture.; assay type: functional, cell-based; conditions: Cricetulus griseus; procedure, shortened: as §3
Mus musculus [19] = experiment: Percentage increase in life span of treated mice implanted intraperitoneally with P-388 leukemia sensitive cells compared with controls at a dose of 20 mg/kg.; assay type: functional; conditions: P388, ip, route intraperitoneal; procedure, shortened: as §1
Mus musculus [20] = experiment: Percentage increase in life span of treated mice implanted intraperitoneally with P-388 leukemia sensitive cells compared with controls at a dose of 30 mg/kg.; assay type: functional; conditions: P388, ip, route intraperitoneal; procedure, shortened: as §1
Mus musculus [21] = experiment: Median survival time of 15 mice implanted intraperitoneally with P-388 leukemia sensitive cells at a dose of 20 mg/kg.; assay type: functional; conditions: route intraperitoneal
Mus musculus [22] = experiment: Median survival time of 15 mice implanted intraperitoneally with P-388 leukemia sensitive cells at a dose of 30 mg/kg.; assay type: functional; conditions: route intraperitoneal; procedure, shortened: as §1
Mus musculus [23] = experiment: Percentage increase in life span of treated mice implanted intraperitoneally with P-388 leukemia resistant cells compared with controls at a dose of 20 mg/kg.; assay type: functional; conditions: P388, ip, route intraperitoneal; procedure, shortened: as §1
Mus musculus [24] = experiment: Percentage increase in life span of treated mice implanted intraperitoneally with P-388 leukemia resistant cells compared with controls at a dose of 30 mg/kg.; assay type: functional; conditions: P388, ip, route intraperitoneal; procedure, shortened: as §1
Mus musculus [25] = experiment: Percentage increase in life span of treated mice implanted intraperitoneally with P-388 leukemia resistant cells compared with controls at a dose of 40 mg/kg.; assay type: functional; conditions: P388, ip, route intraperitoneal; procedure, shortened: as §1
Mus musculus [26] = experiment: Median survival time of 15 mice implanted intraperitoneally with P-388 leukemia resistant cells at a dose of 20 mg/kg.; assay type: functional; conditions: route intraperitoneal
Mus musculus [27] = experiment: Median survival time of 15 mice implanted intraperitoneally with P-388 leukemia resistant cells at a dose of 30 mg/kg.; assay type: functional; conditions: route intraperitoneal
Mus musculus [28] = experiment: Median survival time of 15 mice implanted intraperitoneally with P-388 leukemia resistant cells at a dose of 40 mg/kg.; assay type: functional; conditions: route intraperitoneal
Mus musculus [29] = experiment: Average percentage weight change on day 5 in mice implanted intraperitoneally with P-388 leukemia sensitive cells at a dose of 20 mg/kg.; assay type: functional; conditions: route intraperitoneal; procedure, shortened: as §1
Mus musculus [30] = experiment: Average percentage weight change on day 5 in mice implanted intraperitoneally with P-388 leukemia sensitive cells at a dose of 30 mg/kg.; assay type: functional; conditions: route intraperitoneal; procedure, shortened: as §1
Mus musculus [31] = experiment: Average percentage weight change on day 5 in mice implanted intraperitoneally with P-388 leukemia resistant cells at a dose of 20 mg/kg.; assay type: functional; conditions: route intraperitoneal; procedure, shortened: as §1
Mus musculus [32] = experiment: Average percentage weight change on day 5 in mice implanted intraperitoneally with P-388 leukemia resistant cells at a dose of 30 mg/kg.; assay type: functional; conditions: route intraperitoneal; procedure, shortened: as §1
Mus musculus [33] = experiment: Average percentage weight change on day 5 in mice implanted intraperitoneally with P-388 leukemia resistant cells at a dose of 40 mg/kg.; assay type: functional; conditions: route intraperitoneal; procedure, shortened: as §1
Mus musculus [34] = experiment: Percentage increase in life span of treated mice implanted intraperitoneally with P-388 leukemia sensitive cells compared with controls for a dose of 100 mg/kg.; assay type: functional; conditions: P388, ip, route intraperitoneal
Procedure, shortened: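 Male BDF1 mice (six per group, about 22 g) inoculated ip with 1 × 10^6 P-388/0 leukemia cells on day 0. Drugs given ip daily for 5 consecutive days starting 24 h after implantation, in 0.9% saline or Emulphor 620 vehicle. Animals followed until death. %ILS = (T/C − 1) × 100 from median survival of treated versus saline-treated controls.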

Mus musculus [35] = experiment: Median survival time of […] implanted intraperitoneally with P-388 leukemia sensitive cells for a dose of 100 mg/kg.; assay type: functional; conditions: route intraperitoneal
Mus musculus [36] = experiment: Percentage increase in life span of treated mice implanted intraperitoneally with P-388 leukemia resistant cells compared with controls for a dose of 100 mg/kg.; assay type: functional; conditions: P388, ip, route intraperitoneal; procedure, shortened: as §1
Mus musculus [37] = experiment: Median survival time of […] implanted intraperitoneally with P-388 leukemia resistant cells for a dose of 100 mg/kg.; assay type: functional; conditions: route intraperitoneal
Mus musculus [38] = experiment: Average percentage weight change on day 5 in mice implanted intraperitoneally with P-388 leukemia sensitive cells for a dose of 100 mg/kg.; assay type: functional; conditions: route intraperitoneal; procedure, shortened: as §2
Mus musculus [39] = experiment: Average percentage weight change on day 5 in mice implanted intraperitoneally with P-388 leukemia resistant cells for a dose of 100 mg/kg.; assay type: functional; conditions: route intraperitoneal; procedure, shortened: as §2

## O=c1[nH]c(=O)n([C@H]2C[C@H](O)[C@@H](CO)O2)cc1F [FLOXURIDINE]
Mus musculus [1]
  ILS at 100 mg/kg: 73%
Mus musculus [2]
  ILS at 150 mg/kg: 82%
Mus musculus [3]
  ILS at 67 mg/kg: 45%
Mus musculus [4]
  MST: 19 days
Mus musculus [5]
  MST: 20 days
Mus musculus [6]
  MST: 16 days
Mus musculus [7]
  ILS at 100 mg/kg: 18%
Mus musculus [8]
  ILS at 150 mg/kg: 18%
Mus musculus [9]
  MST: 13 days
Mus musculus [10]
  MST: 13 days
Mus musculus [11]
  MST: 12 days
Mus musculus [12]
  Weight change: -5%
Mus musculus [13]
  Weight change: -2%
Mus musculus [14]
  Weight change: -10%
Mus musculus [15]
  Weight change: -10%
Mus musculus [16]
  Weight change: -6%
Mus musculus [17]
  Weight change: -4%
Mus musculus [18]
  ILS at 67 mg/kg: 9%

## O=c1[nH]cc(F)c(=O)[nH]1 [FLUOROURACIL]
CHO
  IC50: 5 µM
CHO-FU
  IC50: 100 µM
Mus musculus [19]
  ILS at 20 mg/kg: 45%
Mus musculus [20]
  ILS at 30 mg/kg: 55%
Mus musculus [21]
  MST: 16 days
Mus musculus [22]
  MST: 17 days
Mus musculus [23]
  ILS at 20 mg/kg: -9%
Mus musculus [24]
  ILS at 30 mg/kg: -18%
Mus musculus [25]
  ILS at 40 mg/kg: -18%
Mus musculus [26]
  MST: 10 days
Mus musculus [27]
  MST: 9 days
Mus musculus [28]
  MST: 9 days
Mus musculus [29]
  Weight change: -5%
Mus musculus [30]
  Weight change: -15%
Mus musculus [31]
  Weight change: -6%
Mus musculus [32]
  Weight change: -15%
Mus musculus [33]
  Weight change: -18%

## C=CC=O [ACROLEIN]
CHO
  IC50: 50 µM
CHO-FU
  IC50: 50 µM

## O=S(=O)([O-])CCS.[Na+] [MESNA]
Mus musculus [34]
  ILS at 100 mg/kg: 0%
Mus musculus [35]
  MST: 11 days
Mus musculus [36]
  ILS at 100 mg/kg: 0%
Mus musculus [37]
  MST: 11 days
Mus musculus [38]
  Weight change: 10%
Mus musculus [39]
  Weight change: 12%
